In ChEMBL document CHEMBL1138578, “Synthesis and antibacterial activity of nitroaryl thiadiazole-gatifloxacin hybrids” (Eur J Med Chem, 2009):
In brackets after ≈: the same amount, converted by molar mass.

Columns and labels:
Staphylococcus aureus = experiment: Antibacterial activity against Staphylococcus aureus ATCC 25923 after 18 hrs by conventional agar dilution method; type: functional; conditions: ATCC 25923, 18 h
Procedure, shortened: (§1)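 Twofold dilutions in DMSO (1 mL) mixed into molten Mueller–Hinton agar (19 mL) at 50 °C. Inocula adjusted at 600 nm to about 0.5 McFarland (1.5 × 10⁸ CFU/mL), then diluted in 0.85% saline to 10⁷ CFU/mL. Plates spot-inoculated at 10⁴ CFU/spot and incubated 35–37 °C for 18 h. MIC is the lowest concentration giving no visible growth. DMSO-only control plates included.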

[1] = test system: Staphylococcus epidermidis; experiment: Antibacterial activity against Staphylococcus epidermidis ATCC 4940 after 18 hrs by conventional agar dilution method; type: functional; conditions: ATCC 4940, 18 h; procedure, shortened: as §1
Streptococcus pneumoniae = experiment: Antibacterial activity against Streptococcus pneumoniae ATCC 1240 after 18 hrs by conventional agar dilution method; type: functional; conditions: ATCC 1240, 18 h; procedure, shortened: as §1
Bacillus subtilis = experiment: Antibacterial activity against Bacillus subtilis ATCC 6051 after 18 hrs by conventional agar dilution method; type: functional; conditions: ATCC 6051, 18 h; procedure, shortened: as §1
Enterococcus faecalis = experiment: Antibacterial activity against Enterococcus faecalis NCTC 6013 after 18 hrs by conventional agar dilution method; type: functional; conditions: NCTC 6013, 18 h; procedure, shortened: as §1
Micrococcus luteus = experiment: Antibacterial activity against Micrococcus luteus ATCC 1110 after 18 hrs by conventional agar dilution method; type: functional; conditions: ATCC 1110, 18 h; procedure, shortened: as §1
Escherichia coli = experiment: Antibacterial activity against Escherichia coli ATCC 25922 after 18 hrs by conventional agar dilution method; type: functional; conditions: ATCC 25922, 18 h; procedure, shortened: as §1
[2] = test system: Salmonella enterica subsp. enterica serovar Typhi str. CT18; experiment: Antibacterial activity against Salmonella typhi ATCC 19430 after 18 hrs by conventional agar dilution method; type: functional; conditions: ATCC 19430, 18 h
Procedure, shortened: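 Twofold dilutions in DMSO mixed into molten Mueller–Hinton agar at 50 °C. Inoculum adjusted at 600 nm to about 0.5 McFarland (1.5 ×10⁸ CFU/mL), then diluted in 0.85% saline to 10⁷ CFU/mL. Plates spot-inoculated at 10⁴ CFU/spot and incubated at 35–37 °C for 18 h. MIC taken as the lowest concentration with no visible growth. DMSO solvent control run at matching dilutions.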

Shigella flexneri = experiment: Antibacterial activity against Shigella flexneri NCTC 8516 after 18 hrs by conventional agar dilution method; type: functional; conditions: NCTC 8516, 18 h; procedure, shortened: as §1
Klebsiella pneumoniae = experiment: Antibacterial activity against Klebsiella pneumoniae ATCC 10031 after 18 hrs by conventional agar dilution method; type: functional; conditions: ATCC 10031, 18 h; procedure, shortened: as §1
Serratia marcescens = experiment: Antibacterial activity against Serratia marcescens PTCC 1111 after 18 hrs by conventional agar dilution method; type: functional; conditions: PTCC 1111, 18 h; procedure, shortened: as §1
Pseudomonas aeruginosa = experiment: Antibacterial activity against Pseudomonas aeruginosa ATCC 27853 after 18 hrs by conventional agar dilution method; type: functional; conditions: ATCC 27853, 18 h; procedure, shortened: as §1
[3] = Cytotoxicity against mouse NIH/3T3 cells after 72 hrs by MTT assay; type: cell-based; conditions: NIH3T3, 72 h
Procedure, shortened: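 Exponential-phase NIH/3T3 fibroblasts trypsinized and diluted in complete medium to 5 × 10⁴ cells/mL, then plated in 96-well plates. Serial compound dilutions added, each in triplicate, with cell-only wells as the viability control. Incubation 72 h, then MTT (5 mg/mL solution) added for 1 h and the medium replaced for colorimetric read-out.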

SMILES	MIC (Staphylococcus aureus)	MIC [1]	MIC (Streptococcus pneumoniae)	MIC (Bacillus subtilis)	MIC (Enterococcus faecalis)	MIC (Micrococcus luteus)	MIC (Escherichia coli)	MIC [2]	MIC (Shigella flexneri)	MIC (Klebsiella pneumoniae)	MIC (Serratia marcescens)	MIC (Pseudomonas aeruginosa)	IC50 [3]
COc1c(N2CCN(c3nnc(-c4ncc([N+](=O)[O-])n4C)s3)C(C)C2)c(F)cc2c(=O)c(C(=O)O)cn(C3CC3)c12 (stereo unspecified)	0.0313 mg/L (≈ 0.0535 µM)	0.5 mg/L (≈ 0.855 µM)	1 mg/L (≈ 1.71 µM)	0.5 mg/L (≈ 0.855 µM)	4 mg/L (≈ 6.84 µM)	2 mg/L (≈ 3.42 µM)	16 mg/L (≈ 27.4 µM)	0.25 mg/L (≈ 0.428 µM)	1 mg/L (≈ 1.71 µM)	0.5 mg/L (≈ 0.855 µM)	64 mg/L (≈ 109 µM)	> 64 mg/L	246 µM
COc1c(N2CCN(c3nnc(-c4ccc([N+](=O)[O-])s4)s3)C(C)C2)c(F)cc2c(=O)c(C(=O)O)cn(C3CC3)c12 (stereo unspecified)	0.5 mg/L (≈ 0.852 µM)	0.125 mg/L (≈ 0.213 µM)	0.25 mg/L (≈ 0.426 µM)	0.5 mg/L (≈ 0.852 µM)	2 mg/L (≈ 3.41 µM)	4 mg/L (≈ 6.82 µM)	32 mg/L (≈ 54.5 µM)	1 mg/L (≈ 1.7 µM)	1 mg/L (≈ 1.7 µM)	16 mg/L (≈ 27.3 µM)	8 mg/L (≈ 13.6 µM)	> 64 mg/L	243 µM
COc1c(N2CCN(c3nnc(-c4ccc([N+](=O)[O-])o4)s3)C(C)C2)c(F)cc2c(=O)c(C(=O)O)cn(C3CC3)c12 (stereo unspecified)	0.125 mg/L (≈ 0.219 µM)	0.0078 mg/L (≈ 0.0137 µM)	0.25 mg/L (≈ 0.438 µM)	0.0039 mg/L (≈ 0.00684 µM)	0.125 mg/L (≈ 0.219 µM)	0.125 mg/L (≈ 0.219 µM)	1 mg/L (≈ 1.75 µM)	1 mg/L (≈ 1.75 µM)	0.5 mg/L (≈ 0.876 µM)	1 mg/L (≈ 1.75 µM)	8 mg/L (≈ 14 µM)	> 64 mg/L	238 µM
COc1c(N2CCN(c3nnc(-c4ccccc4[N+](=O)[O-])s3)C(C)C2)c(F)cc2c(=O)c(C(=O)O)cn(C3CC3)c12 (stereo unspecified)	32 mg/L (≈ 55.1 µM)	0.0625 mg/L (≈ 0.108 µM)	0.25 mg/L (≈ 0.431 µM)	0.0625 mg/L (≈ 0.108 µM)	2 mg/L (≈ 3.44 µM)	0.5 mg/L (≈ 0.861 µM)	16 mg/L (≈ 27.6 µM)	16 mg/L (≈ 27.6 µM)	16 mg/L (≈ 27.6 µM)	64 mg/L (≈ 110 µM)	16 mg/L (≈ 27.6 µM)	> 64 mg/L	168 µM
COc1c(N2CCN(c3nnc(-c4ccc([N+](=O)[O-])cc4)s3)C(C)C2)c(F)cc2c(=O)c(C(=O)O)cn(C3CC3)c12 (stereo unspecified)	32 mg/L (≈ 55.1 µM)	0.0625 mg/L (≈ 0.108 µM)	0.0625 mg/L (≈ 0.108 µM)	0.0313 mg/L (≈ 0.0539 µM)	1 mg/L (≈ 1.72 µM)	0.25 mg/L (≈ 0.431 µM)	16 mg/L (≈ 27.6 µM)	8 mg/L (≈ 13.8 µM)	8 mg/L (≈ 13.8 µM)	64 mg/L (≈ 110 µM)	16 mg/L (≈ 27.6 µM)	> 64 mg/L	223 µM
COc1c(N2CCN(c3nnc(-c4cccc([N+](=O)[O-])c4)s3)C(C)C2)c(F)cc2c(=O)c(C(=O)O)cn(C3CC3)c12 (stereo unspecified)	> 64 mg/L	0.0313 mg/L (≈ 0.0539 µM)	1 mg/L (≈ 1.72 µM)	32 mg/L (≈ 55.1 µM)	> 64 mg/L	1 mg/L (≈ 1.72 µM)	> 64 mg/L	> 64 mg/L	> 64 mg/L	> 64 mg/L	> 64 mg/L	> 64 mg/L	161 µM
COc1c(N2CCNC(C)C2)c(F)cc2c(=O)c(C(=O)O)cn(C3CC3)c12 (stereo unspecified) [GATIFLOXACIN]	0.25 mg/L (≈ 0.666 µM)	0.0625 mg/L (≈ 0.166 µM)	0.25 mg/L (≈ 0.666 µM)	0.5 mg/L (≈ 1.33 µM)	0.5 mg/L (≈ 1.33 µM)	1 mg/L (≈ 2.66 µM)	1 mg/L (≈ 2.66 µM)	0.0625 mg/L (≈ 0.166 µM)	0.0625 mg/L (≈ 0.166 µM)	0.5 mg/L (≈ 1.33 µM)	0.5 mg/L (≈ 1.33 µM)	2 mg/L (≈ 5.33 µM)	596 µM
